The list is not random: actives were taken first. Their share in the collection is about 2.3%.
E coli WT exp: blocks growth of wild type E. coli BW25113; OD600 absorbance; growth inhibition, % at 100 µM; actives 0.15% (n = 98,000);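 active means growth inhibition above about 50% at one test dose, limit read from the data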;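 further: growth measured after 20 h incubation at 37 °C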
PLAP act: human PLAP activation. purified PLAP enzyme, luminescent substrate read-out; hits give high values. activation fold at 20 µM. actives 1.2% (n = 96,000); in the data active means activation fold above about 2
HePTP inh: human HePTP phosphatase inhibition. P35236. recombinant HePTP phosphatase activity, OD absorbance. inhibition, % at 20 µM. actives 0.64% (n = 110,000). AID 521; in the data active means inhibition above about 50%;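 further: plate controls were vehicle for no effect and reference inhibitor for full effect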
Target sequence (P35236 whole entry, looked up): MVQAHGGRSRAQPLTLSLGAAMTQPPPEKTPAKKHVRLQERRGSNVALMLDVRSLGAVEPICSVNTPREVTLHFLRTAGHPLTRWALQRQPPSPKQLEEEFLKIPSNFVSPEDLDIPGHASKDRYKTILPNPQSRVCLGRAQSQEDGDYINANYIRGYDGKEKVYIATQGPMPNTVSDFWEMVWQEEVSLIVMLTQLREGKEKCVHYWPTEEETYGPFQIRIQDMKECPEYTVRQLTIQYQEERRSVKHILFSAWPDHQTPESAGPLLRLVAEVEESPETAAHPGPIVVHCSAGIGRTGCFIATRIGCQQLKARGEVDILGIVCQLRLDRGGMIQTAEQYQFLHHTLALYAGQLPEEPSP
Ecoli tolC: growth inhibitors of E. coli BW25113 tolC mutant | OD615 | AID 573 | actives 2.2% (n = 65,000) | growth inhibition, % at 10 µM (by protocol);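 active means growth inhibition at or above a cutoff equal to the mean over every tested compound plus 3 SD, cut at about 60% in these data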;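 further: growth measured after 20 h incubation at 37 °C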
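Assay system: tolC-deleted E. coli BW25113. Medium: kanamycin-containing LB broth (50 µg/mL). Dosing: 10 µM final, single dose. Timing: bacterial growth with compound for 20 h at 37 °C. Detection: A615 absorbance measurement. Read-out basis: growth inhibition in percent.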
AP ELISA ortho: alternative pathway complement inhibition, orthogonal assay. Human serum alternative complement pathway, LPS-coated ELISA, C3 deposition; tested in compound mixtures. inhibition, % at 5 µM. actives 0.08% (n = 62,000). AID 1235;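 active means inhibition above 30% in each of the two pooled mixtures holding the compound, so the lower value exceeds 30%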;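 further: 0% = serum in Mg-EGTA without compound and 100% = EDTA serum blank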
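Test system: human serum complement alternative pathway, C3 deposition onto LPS / Medium: Mg2+-EGTA GVB++ buffer containing human serum at 1:15 dilution / Probe or stimulus: Plate-bound LPS / Times: 1 h at 37 °C / Signal: ELISA with HRP anti-human C3 antibody, TMB substrate, absorbance 450 nm / Measure: percent inhibition / Repeats: two pool placements per compound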
Numbers without * were called inactive; . = no result shown.

SMILES	E coli WT exp	PLAP act	HePTP inh	Ecoli tolC	AP ELISA ortho
O=c1c2c(nc3n1CCCCC3)-c1ccccc1CC21CCCC1	-6.0	1.3	2.3	90.6*	-6.2
COc1ccc(N2CC(C(=O)OCC(=O)c3ccc(Br)cc3)CC2=O)cc1 (centres undefined)	.	.	-5.3	.	.
COc1ccc(OC)c(Nc2nc(-c3sc(C)nc3C)cs2)c1	-14.0	2.1*	-4.0	6.9	8.3
Cc1nn(-c2ccccc2)c(Cl)c1C(=O)Nc1nnc(C2CCCCC2)s1	-11.0	1.1	.	.	.
Cc1cc(Cl)cc(C)c1OCCOCCN1CCN(C)CC1	.	.	2.6	.	.
Cc1ccc(S(=O)(=O)N(c2ccccc2)C2C=CS(=O)(=O)C2)cc1 (centres undefined)	.	.	2.0	.	.
CCOC(=O)c1csc(Nc2nc3ccc(F)cc3s2)n1	-2.0	1.1	4.8	88.1*	16.0
O=C(Nc1nnc(-c2ccc3c(c2)CCCC3)o1)c1ccccc1	25.0	1.2	.	.	.
N#Cc1cc2c(nc1SCc1cccnc1)CCC2	10.0	0.8	11.5	6.3	-4.1
CCCCNS(=O)(=O)c1ccc2nc(SCC(=O)c3ccc(C#N)cc3)[nH]c2c1	-2.0	2*	15.0	-3.0	4.4
CCCCCCOc1ccc(N2C(=O)CC(SC(N)=Nc3ccccc3)C2=O)cc1 (centres undefined)	.	.	14.8	.	.
Cc1ccc(-c2csc(N(CC3CCCO3)C(=O)c3ccco3)n2)cc1 (centres undefined)	.	.	-5.0	66.6*	15.5
CCN(CC)C(=O)c1c(-c2ccccc2)noc1C	.	.	-7.0	.	.
O=C(CSc1ncc(-c2ccc(F)cc2)n1Cc1ccco1)Nc1ccc2c(c1)OCO2	2.0	0.8	8.4	69.7*	18.9
Cn1c(=O)c2c(SCc3cccnc3)nc(CC(C)(C)C)nc2n(C)c1=O	-18.0	1.5	-10.2	97.4*	-0.1
CC(C)(C)c1ccc(OCC(=O)NCc2ccco2)c(Br)c1	3.0	1	-6.3	100.0*	-20.2
CCOC(=O)c1ccc(NC(=O)CCc2nc(-c3ccccc3Cl)no2)cc1	5.0	1.4	3.6	98.7*	4.6
Fc1ccc(NC(=S)N2CCN(Cc3ccc4c(c3)OCO4)CC2)cc1	.	.	6.9	.	.
Cc1ccc(C(C(=O)NC2CCCCC2)N(Cc2ccco2)C(=O)C2COc3ccccc3O2)o1 (centres undefined)	-4.0	1.2	.	.	.
N#C/C(=C\c1cn[nH]c1-c1ccc(Cl)cc1)C(=O)NCc1ccccc1	-15.0	2.1*	.	.	.
O=C(COCC(=O)Nc1cccc(C(F)(F)F)c1)Nc1cccc(C(F)(F)F)c1	1.0	1.2	.	.	.
CCNc1nc(NC(C)C)nc(N(C#N)Cc2ccccc2)n1	1.0	1.1	12.2	67.0*	-7.2
COc1cc(NC(=O)CSCc2cnn(-c3ccccc3)c2-n2cccc2)cc(OC)c1	-46.0	.	11.9	33.5	10.9
COc1ccc(C2C(C(=O)OCC(=O)Nc3ccc(C)cc3)CCC(=O)N2c2ccc(OC)cc2)cc1 (centres undefined)	-8.0	2.4*	.	.	.
COc1ccc(N=Cc2c(O)n(-c3ccc(F)cc3)c(=O)[nH]c2=O)c(OC)c1	.	.	-7.6	.	.
SMILES	E coli WT exp	PLAP act	HePTP inh	Ecoli tolC	AP ELISA ortho
Cc1cccc(NC(=O)C(=O)NCC(C)O)c1C (centres undefined)	.	.	10.6	.	.
Cc1c(C#N)c(N)c(C(=O)c2ccc(Br)cc2)n1-c1ccc(Br)cc1	.	.	10.3	.	.
Cc1ccc(NC(=O)CCC(=O)NNC(=O)c2cccs2)cc1C	1.0	2*	.	.	.
Fc1ccc(C(c2nnnn2C2CCCC2)N(Cc2ccco2)CC2CCCO2)cc1 (centres undefined)	-1.0	1.5	.	.	.
CCCCC(CC)CNC(=O)c1[nH]c(C)c(C(C)=O)c1C (centres undefined)	5.0	1	-4.9	62.1*	10.6
COc1ccc(-c2onc(C)c2-c2ccc(C(=O)OC(C)C)o2)c(O)c1	-3.0	1.3	-4.4	100.0*	3.9
Cc1n[nH]c(C)c1CCCCCOc1ccc(F)cc1	.	.	-7.1	.	.
O=C1[C@H]2[C@@H](C(=O)N1c1cc(Cl)cc(Cl)c1)[C@]1(C(=O)Nc3ccccc31)N1CCC[C@@H]21	11.0	1.4	3.7	79.8*	16.3
Cc1ccc(OCCN2CCN(c3ncnc4sc(C)c(C)c34)CC2)cc1	2.0	2.2*	.	.	.
O=[N+]([O-])c1ccc(Nc2c(F)c(F)c(F)c(F)c2F)cc1	.	.	-3.6	.	.
O=C(COc1ccc(Cl)cc1)NNC(=O)C1COc2ccccc2O1 (centres undefined)	.	.	-4.9	.	.
O=C(Nc1ccc(-c2nc3ccccc3[nH]2)cc1)c1cccc(Br)c1	.	.	102.5*	.	.
COc1ccc(-c2[nH]ncc2-c2ccc(Cl)cc2)c(O)c1	18.0	2*	0.3	97.5*	11.4
CCn1cc(C(=O)O)c(=O)c2cnc(N3CCN(C(=O)Nc4ccccc4)CC3)nc21	.	.	.	100.0*	.
O=C(Nc1ccc2c(c1)OCO2)Nc1ccc(Cl)cc1Cl	-8.0	0.8	.	.	.
CCC(=O)N1CCc2cc(S(=O)(=O)N(CC)c3cccc(C)c3)ccc21	-6.0	1	7.7	8.4	11.9
COc1ccc(C(=O)N(CCCCN2C(=O)c3ccccc3C2=O)c2ccc(C)cc2)cc1OC	.	.	3.7	.	.
Cc1nn(-c2ccccc2)c(C)c1Sc1ccc(Cl)cc1	.	.	103.6*	.	.
CCSc1nnc(NC(=O)c2cccc(OCc3c(C)noc3C)c2)s1	-6.0	1.7	2.8	62.0*	3.5
C=CCOc1ccc(/C=C2\C(=O)N(c3cccc(C(=O)O)c3)N=C2C)cc1OC	.	.	-7.9	.	.
Cc1c(-c2cccc(Cl)c2)nc2ccccc2c1C(=O)O	.	.	104.7*	.	.
COCCCn1c(Cc2csc(Nc3cccc(Cl)c3)n2)nnc1SCC(=O)OC	21.0	2*	19.4	11.3	4.4
COC(=O)c1ccc(C(=O)OC)c(NC(=O)CSc2cccc[n+]2[O-])c1	50.0*	1	.	.	.
O=C(Nc1ccc(Cl)cc1)Nc1ccc2c(c1)OCCO2	.	.	105.0*	.	.
O=C(O)CCN1C(=O)/C(=C\C(Cl)=C/c2ccc([N+](=O)[O-])cc2)SC1=S	.	.	102.4*	.	.
SMILES	E coli WT exp	PLAP act	HePTP inh	Ecoli tolC	AP ELISA ortho
COc1cccc(NC2=C(Cl)C(=O)N(c3ccc(Cl)cc3)C2=O)c1	.	.	4.2	.	.
COc1ccc(N2C(=O)c3ccc(C(=O)Nc4ccccc4I)cc3C2=O)cc1	.	.	4.5	.	.
C=CCN1C(=O)/C(=C\c2ccc(-c3ccc([N+](=O)[O-])cc3)o2)C(=O)NC1=S	.	.	102.0*	.	.
CCNC(=S)NNC(=O)c1cc(-c2ccccc2)nc2ccccc12	.	.	9.1	.	.
Cc1cccc(-n2c(O)c(C=NCc3ccc(F)cc3)c(=O)[nH]c2=O)c1	.	.	-1.2	.	.
CCOc1ccc(NC(=O)C(C)Oc2ccc(OC)cc2)cc1 (centres undefined)	.	.	-9.6	.	.
COC(=O)C1=C(C)NC(=O)/C1=C\c1ccc(Cl)cc1Cl	.	.	0.1	.	.
O=C(CCCSc1nc(-c2ccco2)cc(C(F)(F)F)n1)Nc1ccc2c(c1)OCO2	-6.0	1.1	-2.1	79.1*	-12.4
COc1cccc(-c2nnc(SCC(N)=O)n2-c2ccc(Cl)cc2)c1	2.0	1	-7.7	-8.1	0.6
O=C(Nc1ccc(Cl)c(Cl)c1)C(=O)NC1CCCC1	.	.	-0.5	.	.
